Source: publication PMC2233745 (The Journal of General Physiology, 2001)
Numbering of substitutions follows the chain as printed. Like-named read-outs stand apart in the source and are kept apart here. Ends that are not written are not given here.

Experiments:
[1] = test system: PDE activity in GH4C1 cells; test: Effect of PDE inhibitors on forskolin-induced Ca2+ influx in GH4C1 cells; type: cell-based, rat; conditions: Δ61–90/C460W/E583M channels, 10 μM forskolin, 1 μM nimodipine
[2] = test system: PDE activity in HEK-293 cells; test: Effects of PDE inhibitors on forskolin-induced Ca2+ influx in HEK-293 cells; type: cell-based, human; conditions: C460W/E583M channels, 1 μM forskolin, IBMX 10 or 100 μM, RO-20-1724 10 μM
CNG channel = CNG channel activity in excised patches with PDE inhibitor; type: biochemical, rat; conditions: 100 μM IBMX, data not shown
Method in brief: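 Patch clamp on rat olfactory CNG channels expressed from an adenovirus vector. Gigaohm seals were formed, then patches were excised by shearing the cell off the pipette with a liquid jet. Currents were elicited by 250-ms pulses to +50 and −50 mV from a 0 mV holding potential and sampled at five times the filter setting.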

HEK-293 cells = test: Equilibration of PDE inhibitors across the plasma membrane; type: cell-based, human; conditions: data not shown
[3] = biological target: T1, C460W/E583M rat olfactory CNG channel (Rattus norvegicus, UniProt Q00195, C460W/E583M); test: Excised inside-out patch recording, C460W/E583M CNG channel; type: biochemical; conditions: for N (Hill coefficient): mean ± SD of three experiments
T1 sequence (Q00195 1-664 C460W/E583M): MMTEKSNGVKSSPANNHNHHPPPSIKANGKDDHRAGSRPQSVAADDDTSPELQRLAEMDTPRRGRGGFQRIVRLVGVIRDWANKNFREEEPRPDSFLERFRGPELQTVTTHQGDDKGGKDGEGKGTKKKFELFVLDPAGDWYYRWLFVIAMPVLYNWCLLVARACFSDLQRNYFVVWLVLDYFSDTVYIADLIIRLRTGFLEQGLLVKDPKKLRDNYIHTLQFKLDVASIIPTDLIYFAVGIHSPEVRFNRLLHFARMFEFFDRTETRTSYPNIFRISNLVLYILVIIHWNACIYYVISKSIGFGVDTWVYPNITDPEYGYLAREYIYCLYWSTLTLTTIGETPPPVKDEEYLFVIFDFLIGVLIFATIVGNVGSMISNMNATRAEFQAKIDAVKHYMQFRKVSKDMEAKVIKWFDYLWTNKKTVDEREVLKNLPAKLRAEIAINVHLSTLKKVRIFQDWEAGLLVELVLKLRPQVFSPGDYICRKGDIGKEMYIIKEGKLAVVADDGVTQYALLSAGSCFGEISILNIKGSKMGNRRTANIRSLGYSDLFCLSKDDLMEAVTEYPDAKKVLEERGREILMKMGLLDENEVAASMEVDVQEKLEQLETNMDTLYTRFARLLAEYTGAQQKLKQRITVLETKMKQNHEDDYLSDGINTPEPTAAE

[4] = biological target: T2, Δ61–90/C460W/E583M rat olfactory CNG channel (Rattus norvegicus, UniProt Q00195, C460W/DEL61-90/E583M); test: Excised inside-out patch recording, Δ61–90/C460W/E583M CNG channel; type: biochemical; conditions: Δ61-90/C460W/E583M channel, mean ± SD of three experiments; for EC50: read-out: K1/2 (concentration that gives half-maximal current)
T2 sequence (Q00195 with tags, fused parts or gaps DEL61-90/C460W/E583M): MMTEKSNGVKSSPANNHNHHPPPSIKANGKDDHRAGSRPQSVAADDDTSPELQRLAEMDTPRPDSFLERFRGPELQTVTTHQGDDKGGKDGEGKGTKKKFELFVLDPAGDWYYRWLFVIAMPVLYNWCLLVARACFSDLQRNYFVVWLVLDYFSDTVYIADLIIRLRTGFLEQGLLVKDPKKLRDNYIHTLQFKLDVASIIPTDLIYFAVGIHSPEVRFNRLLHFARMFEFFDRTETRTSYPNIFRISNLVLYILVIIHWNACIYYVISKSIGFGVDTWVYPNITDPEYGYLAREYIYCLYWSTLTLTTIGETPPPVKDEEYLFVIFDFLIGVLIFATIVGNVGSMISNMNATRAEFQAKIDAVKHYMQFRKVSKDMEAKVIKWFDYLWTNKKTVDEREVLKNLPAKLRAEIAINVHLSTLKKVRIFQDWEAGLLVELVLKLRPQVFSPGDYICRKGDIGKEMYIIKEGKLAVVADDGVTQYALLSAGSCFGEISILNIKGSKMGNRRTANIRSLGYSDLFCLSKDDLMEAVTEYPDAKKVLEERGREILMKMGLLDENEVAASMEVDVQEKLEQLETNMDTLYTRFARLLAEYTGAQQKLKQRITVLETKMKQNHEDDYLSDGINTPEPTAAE

[5] = biological target: T3, E583M rat olfactory CNG channel (Rattus norvegicus, UniProt Q00195, E583M); test: Excised inside-out patch recording, E583M CNG channel; type: biochemical; conditions: for N (Hill coefficient): mean ± SD of three experiments
T3 sequence (Q00195 1-664 E583M): T1 sequence (Q00195 1-664 C460W/E583M) with W460C

[6] = biological target: T4, WT rat olfactory CNG channel α subunit (Rattus norvegicus, UniProt Q00195); test: Excised inside-out patch recording, WT CNG channel; type: biochemical; conditions: for N (Hill coefficient): mean ± SD of three experiments
T4 sequence (Q00195 1-664): T1 sequence (Q00195 1-664 C460W/E583M) with W460C, M583E

[7] = test system: HEK-293 cells expressing CNG channels; test: Forskolin-induced Ca2+ influx through expressed CNG channels in HEK-293 cells; type: cell-based, human; conditions: for forskolin concentration at which delay and rate of Ca2+ influx saturate: 100 μM IBMX
Method in brief: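 HEK-293 cells were infected with channel-encoding adenovirus (MOI 10) and detached at 24 h with PBS/0.03% EDTA. They were loaded at room temperature for 30–40 min with 4 μM fura-2/AM and 0.02% pluronic F-127, then resuspended in HEPES-buffered saline with 1 mM CaCl2, pH 7.4, and stirred in a cuvette. 100 μM IBMX was added at 0 s and forskolin at 180 s. ΔF/F0 was read at ex 380/em 510 nm; n = 4 batches.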

[8] = test system: GH4C1 cells expressing C460W/E583M channels; test: AC activator-induced Ca2+ influx in GH4C1 cells expressing C460W/E583M channels; type: cell-based, rat; conditions: after vehicle or 100 μM IBMX
Method in brief: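 Rat GH4C1 cells kept in Ham's F-10 (15% horse serum, 2.5% FBS, pH 6.8, 37°C), adenovirus-infected (MOI 50), assayed within 12 h of harvest at 48 h post-infection. Loaded 70 min with 4 μM fura-2/AM at room temperature, then washed. Read in pH 7.4 saline (1 mM CaCl2) at ex 380/em 510 nm as ΔF/F0. Nimodipine 1 μM at time zero; IBMX/vehicle at 60 s; agonist afterwards.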

[9] = test system: HEK-293 and C6–2B glioma cells; conditions: ref Rich et al. 2000, cited from earlier work
[10] = test system: voltage-gated Ca2+ channels; test: Block of Ca2+ influx through voltage-gated Ca2+ channels in GH4C1 cells; type: cell-based, rat; conditions: 1 μM nimodipine, membrane depolarization in 24 mM external KCl, data not shown
[11] = read-out: K1/2 (concentration that gives half-maximal current), +50 mV, mean ± SD of three experiments
[12] = read-out: K1/2 (concentration that gives half-maximal current), −50 mV, mean ± SD of three experiments
[13] = read-out: K1/2, +50 mV, experiment shown in Fig. 2

COCc1nc2c([nH]1)c(=O)n(C)c(=O)n2CC(C)C [8-methoxymethyl-IBMX]
effect on PDE activity / forskolin-induced Ca2+ influx [1]: significantly inhibited PDE activity

CCOC(=O)c1cnc2c(cnn2CC)c1NN=C(C)C [Etazolate]
effect on forskolin-induced Ca2+ influx [2]: significantly increased the forskolin-induced Ca^2+ influx

CC(C)Cn1c(=O)n(C)c(=O)c2[nH]cnc21 [IBMX, 3-isobutyl-1-methylxanthine]
effect on PDE activity / forskolin-induced Ca2+ influx [1]: significantly inhibited PDE activity
effect on forskolin-induced Ca2+ influx [2]: significant forskolin-induced Ca^2+ influx was observed
effect on CNG channel activity in excised patches (CNG channel): did not alter CNG channel activity
time to complete equilibration across the plasma membrane (HEK-293 cells): < 180 s

CCCCOc1cc(CC2CNC(=O)N2)ccc1OC (stereo not shown) [RO-20-1724, 4-(3-butoxy-4-methoxybenzyl)-2-imidazolidinone]
effect on PDE activity / forskolin-induced Ca2+ influx [1]: also inhibited PDE activity
effect on forskolin-induced Ca2+ influx [2]: significant forskolin-induced Ca^2+ influx was observed
time to complete equilibration across the plasma membrane (HEK-293 cells): < 180 s

COc1ccc(C2CNC(=O)C2)cc1OC1CCCC1 (stereo not shown) [Rolipram]
effect on PDE activity / forskolin-induced Ca2+ influx [1]: also inhibited PDE activity
effect on forskolin-induced Ca2+ influx [2]: significantly increased the forskolin-induced Ca^2+ influx
time to complete equilibration across the plasma membrane (HEK-293 cells): < 180 s

Nc1nc2c(ncn2[C@@H]2O[C@@H]3COP(=O)(O)O[C@H]3[C@H]2O)c(=O)[nH]1 [cGMP]
N (Hill coefficient) ([3]; +50 mV): 2.8 ± 0.3
EC50 [3, 11]: 12 ± 2 µM
EC50 [3, 12]: 6.2 ± 1 µM
EC50 [3, 13]: 11 µM
N (Hill coefficient) ([3]; −50 mV): 2.7 ± 0.1
EC50 ([4]; +50 mV): 36 ± 4 µM
EC50 ([4]; −50 mV): 16 ± 1 µM
N (Hill coefficient) ([4]; +50 mV): 1.8 ± 0.2
N (Hill coefficient) ([4]; −50 mV): 2.6 ± 0.2
N (Hill coefficient) ([5]; +50 mV): 2.4 ± 0.2
EC50 [5, 11]: 28 ± 2 µM
EC50 [5, 12]: 32 ± 4 µM
EC50 [5, 13]: 25 µM
N (Hill coefficient) ([5]; −50 mV): 1.9 ± 0.2
N (Hill coefficient) ([6]; +50 mV): 2.3 ± 0.1
EC50 [6, 11]: 1.6 ± 0.1 µM
EC50 [6, 12]: 1.3 ± 0.4 µM
N (Hill coefficient) ([6]; −50 mV): 2.5 ± 0.4

C=C[C@@]1(C)CC(=O)[C@]2(O)[C@@]3(C)[C@@H](O)CCC(C)(C)[C@@H]3[C@H](O)[C@H](OC(C)=O)[C@@]2(C)O1 [forskolin]
forskolin concentration at which delay and rate of Ca2+ influx saturate ([7]; HEK-293 cells expressing C460W/E583M channel): 5 µM
forskolin concentration at which delay and rate of Ca2+ influx saturate ([7]; HEK-293 cells expressing E583M channel): 20 µM
forskolin concentration at which delay and rate of Ca2+ influx saturate ([7]; HEK-293 cells expressing WT channel): > 50 µM
forskolin concentration at which delay and rate of Ca2+ influx saturate ([7]; HEK-293 cells expressing Δ61–90/C460W/E583M channel): 20 µM
cAMP accumulation and Ca2+ influx after addition ([8]; 10 μM forskolin): caused additional cAMP accumulation and Ca^2+ influx
forskolin-induced increase in cAMP concentration measured using CNG channels ([9]; local cAMP near the plasma membrane): > 25 µM
forskolin-induced increase in cAMP concentration averaged throughout the accessible cell volume [9]: 1 to 2 µM

COCCOC(=O)C1=C(C)NC(C)=C(C(=O)OC(C)C)C1c1cccc([N+](=O)[O-])c1 (stereo not shown) [nimodipine]
block of Ca2+ influx through voltage-gated Ca2+ channels [10]: sufficient to block Ca^2+ influx through voltage-gated Ca^2+ channels
effect on forskolin or pCPT-cGMP induced Ca2+ influx through CNG channels ([7]; 1 μM nimodipine, HEK-293 cells, data not shown): did not alter

vasoactive intestinal peptide (HSDAVFTDNYTRLRKQMAVKKYLNSILN; ends and bridges not checked; UniProt P01282 125-152, looked up) [VIP]
cAMP accumulation and Ca2+ influx after addition ([8]; 100 nM VIP): caused additional cAMP accumulation and Ca^2+ influx
